Results published in ChEMBL document CHEMBL1828568, “Novel imaging agents for β-amyloid plaque based on the N-benzoylindole core” (Bioorg Med Chem Lett, 2011).

Assay: Displacement of [125I]TZDM from amyloid beta (1 to 40) aggregates after 2 hrs by gamma counting
Outline: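 Competition binding against [125I]TZDM as radiolabeled standard, using Aβ1–40 aggregates; run in triplicate, results as mean ± SD.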

Ki [nM] | Structure (SMILES)
21.6 | O=C(/C=C/c1ccccc1)n1ccc2cc(O)ccc21
32.4 | COc1ccc(/C=C/C(=O)n2ccc3cc(F)ccc32)cc1
25.4 | COc1ccc(/C=C/C(=O)n2ccc3cc(Br)ccc32)cc1
68.2 | COc1ccc2c(ccn2C(=O)/C=C/c2ccccc2)c1
36.4 | O=C(/C=C/c1ccccc1)n1ccc2cc(Cl)ccc21
